Reference: paper PMC4618649 (Pharmacology Research & Perspectives, 2015)
Like-named read-outs stand apart in the source and are kept apart here.

Tests used:
[1] = Substrate depletion in human liver microsomes; assay type: in vitro ADME; details: both, human, human liver microsomes
[2] = tested on: Human liver microsomes (HLMs); assay: Substrate depletion in human liver microsomes; assay type: in vitro ADME; details: largest k calculated, used to approximate first-order conditions; HLMs 0.25 mg/mL
CYP2C8 (rCYP2C8) = target: T1, CYP2C8 (rCYP2C8) (Homo sapiens, UniProt P10632); assay: Substrate depletion by human recombinant CYP2C8; assay type: in vitro ADME; details: human, recombinant CYP2C8 Supersomes (insect cell microsomes)
T1 sequence (P10632 1-490): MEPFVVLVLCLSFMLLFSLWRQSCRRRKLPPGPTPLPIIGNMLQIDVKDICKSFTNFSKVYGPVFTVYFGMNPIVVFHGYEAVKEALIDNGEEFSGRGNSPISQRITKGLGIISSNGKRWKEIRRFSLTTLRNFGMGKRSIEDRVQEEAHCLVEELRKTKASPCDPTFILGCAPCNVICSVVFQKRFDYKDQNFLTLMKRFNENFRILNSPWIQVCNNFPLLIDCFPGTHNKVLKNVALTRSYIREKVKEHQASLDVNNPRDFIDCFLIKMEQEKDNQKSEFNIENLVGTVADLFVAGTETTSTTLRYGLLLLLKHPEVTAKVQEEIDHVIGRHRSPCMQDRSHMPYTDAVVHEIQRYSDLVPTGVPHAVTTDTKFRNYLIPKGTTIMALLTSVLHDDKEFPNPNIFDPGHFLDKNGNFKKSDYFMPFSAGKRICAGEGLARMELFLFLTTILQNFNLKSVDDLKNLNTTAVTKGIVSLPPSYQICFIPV
How it was run: (§1)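 Human recombinant CYPs were insect-cell microsomes, with CYPb5 co-expressed if available, plus a no-CYP membrane control. Test compound (30 or 300 nmol/L) was incubated with matrix (0.25 mg/mL) and buffer. NADPH (1 mmol/L) started the reaction, and acetonitrile with internal standard stopped it after 5 or 30 min. CLint came from −kdep and the amount of rCYP, scaled to HLM by relative activity factor.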

rCYP2C8 = target: T2, rCYP2C8 (Homo sapiens, UniProt P10632); assay: Substrate depletion by human recombinant CYP2C8; assay type: in vitro ADME; details: rCYP2C8
T2 sequence (P10632 1-490): T1 sequence (P10632 1-490)
How it was run: as §1

CYP3A (rCYP3A4) = CYP3A (rCYP3A4) (Homo sapiens, UniProt P08684); assay: Substrate depletion by human recombinant CYP3A4; assay type: in vitro ADME
How it was run: as §1

[3] = assay type: in vivo, human; details: for % AUC(tlast–∞): geometric mean (range)
How it was run: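 Five healthy males received a single oral 100 mg dose containing ~100 μCi 14C-label, with blood sampled to 192 h. Plasma parent was measured by LC/MS/MS (range 1–1000 ng/mL). Total radioactivity was counted by liquid scintillation, directly in plasma and after combustion for whole blood. Parameters were derived noncompartmentally. Adverse events were recorded.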

[4] = Phase 1 disposition study: excretion and mass balance; assay type: in vivo, human
How it was run: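 Five healthy males received a single oral 100 mg dose containing ~100 μCi 14C-label. Urine and feces were collected to 216 h, and expired air at selected times to 48 h for 14CO2. Radioactivity was counted by liquid scintillation, either directly (urine, expired air) or after combustion (feces). Cumulative fraction of dose was summed over collection periods.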

[5] = Phase 1 disposition study: metabolite radioprofiling in plasma and feces; assay type: in vivo, human; details: for Percent dose mean excreted in feces: single oral 100 mg 14C-evacetrapib
How it was run: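 Samples came from five healthy males after a single oral 100 mg dose (~100 μCi 14C). Plasma, feces and urine were extracted, dried and reconstituted in DMSO/acetonitrile/10 mmol/L ammonium acetate (1:3:3). Metabolites were separated by HPLC, and fractions were counted to build radiochromatograms. Structures were identified by LC/MS and LC/MS/MS (ion trap, plus Orbitrap accurate mass) in positive ion mode.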

[6] = Phase 1 DDI study with ketoconazole in healthy subjects; assay type: in vivo, human; details: for Ratio of geometric LS means, AUC(0–∞), evacetrapib + ketoconazole versus evacetrapib (90% CI) / Ratio of geometric LS means, Cmax, evacetrapib + ketoconazole versus evacetrapib (90% CI): 100 mg evacetrapib, 400 mg ketoconazole daily; for CL/F: geometric mean (% CV)
How it was run: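 Twelve fasted healthy adults of both sexes (18–65 y, BMI 18–32 kg/m2) took part in a fixed-sequence study. Period 1 was a single oral 100 mg of test compound, sampled predose to 168 h. After a ≥14-day washout, Period 2 was ketoconazole 400 mg daily for 14 days with 100 mg test compound on Day 5, sampled for 240 h. Plasma LC/MS/MS range was 1–1000 ng/mL. Analysis was noncompartmental, with log ANOVA (treatment fixed, subject random) and 90% CIs; tmax was compared by Wilcoxon test. Adverse events were recorded.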

[7] = Phase 1 DDI study with gemfibrozil in healthy subjects; assay type: in vivo, human; details: for Ratio of geometric LS means, AUC(0–τ), evacetrapib + gemfibrozil versus evacetrapib (90% CI) / Ratio of geometric LS means, Cmax, evacetrapib + gemfibrozil versus evacetrapib (90% CI): 130 mg QD, 600 mg gemfibrozil BID
[8] = ref Mantlo and Escribano [2014]; Cannady 2013; cited from earlier work
[9] = ref Mantlo and Escribano [2014]; Cannady 2013; cited from earlier work; remark: listed apart in the source
[10] = patients with dyslipidemia, alone or with statins; ref Nicholls et al. [2011]; cited from earlier work
[11] = male, human, plasma, oral, 100 mg
[12] = both, human, plasma, oral, 100 mg
[13] = both, human, plasma, oral, 400 mg
[14] = both, human, plasma, oral, 130 mg

Sequence of CYP3A (rCYP3A4) (P08684 whole entry): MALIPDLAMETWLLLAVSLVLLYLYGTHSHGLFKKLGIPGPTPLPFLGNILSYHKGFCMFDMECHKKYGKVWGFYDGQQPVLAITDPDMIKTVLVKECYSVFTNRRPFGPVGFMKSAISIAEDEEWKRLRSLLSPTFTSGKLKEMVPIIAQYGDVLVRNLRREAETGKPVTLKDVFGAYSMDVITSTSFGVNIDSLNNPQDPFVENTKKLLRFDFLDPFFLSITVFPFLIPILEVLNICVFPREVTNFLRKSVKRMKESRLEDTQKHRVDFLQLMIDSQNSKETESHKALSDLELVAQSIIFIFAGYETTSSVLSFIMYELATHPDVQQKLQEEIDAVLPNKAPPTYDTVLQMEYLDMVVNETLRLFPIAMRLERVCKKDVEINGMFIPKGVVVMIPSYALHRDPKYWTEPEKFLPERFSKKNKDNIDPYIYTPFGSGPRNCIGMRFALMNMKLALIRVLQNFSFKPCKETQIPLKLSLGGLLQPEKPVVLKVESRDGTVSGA

Cc1cc(C)c2c(c1)[C@@H](N(Cc1cc(C(F)(F)F)cc(C(F)(F)F)c1)c1nnn(C)n1)CCCN2C[C@H]1CC[C@H](C(=O)O)CC1 [evacetrapib]
microsomal CLint [1]: 138 µL/min/mg | substrate depletion rate constant k in HLMs [2]: 0.0345 min⁻¹ | microsomal CLint (CYP2C8 (rCYP2C8)): 19.9 µL/min/mg | CLint (rCYP2C8): 0.712 μL × min^−1 × pmol CYP^−1 | −kdep (rCYP2C8): 0.000707 s⁻¹ | microsomal CLint (CYP3A (rCYP3A4); human, recombinant CYP3A4 Supersomes (insect cell microsomes)): 186 µL/min/mg | CLint (CYP3A (rCYP3A4); rCYP3A4 representing CYP3A): 4.257 μL × min^−1 × pmol CYP^−1 | −kdep (CYP3A (rCYP3A4); rCYP3A4 representing CYP3A): 0.002608 s⁻¹ | Average (%) of total radioactivity attributed to evacetrapib ([3]; based on AUC(0–36), plasma): 66% | Average (%) of total radioactivity attributed to evacetrapib ([3]; based on AUC(0–∞), plasma): 52% | Average (%) of total radioactivity attributed to evacetrapib ([3]; based on Cmax, plasma): 82% | % AUC(tlast–∞) ([3]; blood total radioactivity, N = 4): 21 (18–24) ^2% | association of evacetrapib-related material with red blood cells ([3]; from blood-to-plasma radioactivity ratios and hematocrit): negligible | AUC(0-t) [3, 11]: 6250 ng·h/mL | Cmax [3, 11]: 777 ng/mL | Vd/F [3, 11]: 564 L | half-life [3, 11]: 32.3 h | AUC(0-inf) ([3]; male, human, plasma, po, 100 mg): 8250 ng·h/mL | CL/F ([3]; plasma evacetrapib, geometric mean (CV)): 12.1 (20) L/h | % AUC(tlast–∞) ([3]; plasma evacetrapib): 1 (0–4) % | % AUC(tlast–∞) ([3]; plasma total radioactivity): 19 (13–26) % | treatment-emergent adverse events (TEAEs) reported ([3]; reported by 2 of 5 subjects, single 100-mg dose): 5 | AEs related to evacetrapib as judged by the investigator ([3]; single 100-mg dose): Three | severity of all AEs ([3]; single 100-mg dose): mild | dose excreted in feces ([4]; mean (±SD), up to 216 h): 93.1 % of the dose | dose excreted in urine ([4]; mean (±SD), up to 216 h): 2.30 % of the dose | levels of radioactivity in expired air ([4]; samples up to 48 h): negligible | radioactive peaks in plasma ([5]; 24-h plasma samples, detected in only 3 subjects): only quantifiable radioactive peak | dose eliminated via CYP-mediated (oxidative) metabolism ([5]; from fecal metabolites): Approximately 70% | Dose eliminated in the select feces through 192 h postdose ([5]; percent dose mean): 89.86% | Percent dose mean excreted in feces [5]: 17 % of the dose | Percent dose mean excreted in feces ([5]; listed as Evacetrapib): 16.80 % of the dose | fraction of evacetrapib eliminated by CYPs ([5]; used in the static model): ~1 For determinations of fm, CYP3A4-mediated metabolism was considered to represent total CPY3A-mediated metabolism AUCi/AUC = 1/(1-fmCYP3A × fraction of evacetrapib eliminated by CYPs) where the fraction of evacetrapib eliminated by CYPs is approximately 0.7. | Ratio of geometric LS means, AUC(0–∞), evacetrapib + ketoconazole versus evacetrapib (90% CI) [6]: 2.37 | Ratio of geometric LS means, Cmax, evacetrapib + ketoconazole versus evacetrapib (90% CI) [6]: 1.94 | Ratio of geometric LS means, AUC(0–∞), evacetrapib + ketoconazole versus evacetrapib (90% CI) ([6]; listed as Evacetrapib): 2.37 (1.77, 3.18) | Ratio of geometric LS means, Cmax, evacetrapib + ketoconazole versus evacetrapib (90% CI) ([6]; listed as Evacetrapib): 1.94 (1.39, 2.72) | AUC(0-inf) [6, 12]: 5260 ng·h/mL | Cmax [6, 12]: 332 ng/mL | Tmax [6, 12]: 3 h | Vd/F [6, 12]: 861 L | Tmax [6, 13]: 3 h | Vd/F [6, 13]: 592 L | half-life [6, 13]: 63.2 h | TEAEs considered mild ([6]; evacetrapib alone or in combination with ketoconazole): 16 | TEAEs reported ([6]; evacetrapib alone or in combination with ketoconazole, reported by 5 subjects): 18 | CL/F ([6]; evacetrapib alone): 19.0 (51) L/h | CL/F ([6]; with 400 mg ketoconazole): 8.24 (57) L/h | difference in median tmax between treatments ([6]; with versus without ketoconazole): no difference | Ratio of geometric LS means, AUC(0–τ), evacetrapib + gemfibrozil versus evacetrapib (90% CI) [7]: 0.996 | Ratio of geometric LS means, Cmax, evacetrapib + gemfibrozil versus evacetrapib (90% CI) [7]: 1.02 | Ratio of geometric LS means, AUC(0–τ), evacetrapib + gemfibrozil versus evacetrapib (90% CI) ([7]; listed as Evacetrapib): 0.996 (0.922, 1.08) | Ratio of geometric LS means, Cmax, evacetrapib + gemfibrozil versus evacetrapib (90% CI) ([7]; listed as Evacetrapib): 1.02 (0.933, 1.11) | AEs considered to be related to the study drug ([7]; 5 of 24 subjects who received evacetrapib alone and/or with gemfibrozil): 10 | Tmax ([7]; both, human, plasma, oral): 3 h | AUC [7, 14]: 11300 ng·h/mL | Cmax [7, 14]: 1270 ng/mL | Tmax [7, 14]: 4 h | severity of all AEs ([7]; human, in vivo): mild | AEs reported ([7]; whole study, reported by 12 subjects): 28 | difference in median tmax between treatments ([7]; with versus without gemfibrozil): no significant difference | drug solubility [8]: poor | protein binding [9]: high | HDL-C levels [10]: increased | LDL-C levels [10]: decreased | changes in blood pressure, aldosterone, cortisol, or electrolytes [10]: without producing substantial changes

CC(=O)N1CCN(c2ccc(OCC3COC(Cn4ccnc4)(c4ccc(Cl)cc4Cl)O3)cc2)CC1 (stereo not shown) [ketoconazole, reference compound]
TEAEs considered moderate ([6]; reported by subjects who received ketoconazole alone): 2
